The text below walks through data of PMC6859084 (Drug Design, Development and Therapy, 2019).

The nature of series [1]: Pharmacokinetics after single oral dose of FDC or loose combination. Format: in vivo, human. Conditions: FDC to loose combination. The procedure, abridged:
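Healthy subjects, randomized open-label two-period crossover with 14-day washout, fasted overnight, single oral dose with 200 mL water. Heparinized blood drawn pre-dose to 72 h, centrifuged 1,800 rpm 8 min at 4°C, plasma mixed 1:1 with 5% formic acid, stored −70°C. LC-MS/MS (C18, positive ESI, MRM), validated 0.5–200 ng/mL. Non-compartmental parameters; log-transformed GMR from linear mixed-effects model.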

For series [2] the following is noted: previously reported; cited from earlier work.
The next series relates to LDL-C. Conditions: cited from earlier work.

Read-outs that look alike come from different tables or passages of the source.

For orientation: half-life means how long it takes for the measured level to halve. Take `N[C@@H](CC(=O)N1CCc2c(nc(C(F)(F)F)nc2C(F)(F)F)C1)CN1CC(F)(F)CCC1=O` [Gemigliptin]: in series [1], the “AUClast Geometric Mean Ratio (90% CI)” value is 1.02 (0.96–1.09) and the “Cmax Geometric Mean Ratio (90% CI)” value is reported as 1.08 (0.99–1.18). The half-life in series [2] is 17 h.
With `CC(C)c1nc(N(C)S(C)(=O)=O)nc(-c2ccc(F)cc2)c1/C=C/[C@@H](O)C[C@@H](O)CC(=O)O` [Rosuvastatin], in series [1], the “AUClast Geometric Mean Ratio (90% CI)” value is on record as 1.02 (0.95–1.09) and the “Cmax Geometric Mean Ratio (90% CI)” value was 1.09 (0.96–1.22). In the series with LDL-C (first week after rosuvastatin administration), the LDL-C reduction was 64%. Moreover, the LDL-C reduction in the series with LDL-C (second week after rosuvastatin administration) is recorded as 90%.
